Source: PubChem BioAssay
In the library only some 1.4% were active in any assay of this set; here they are far more common.
N-glyco inh: N-linked glycosylation inhibition; D54 ERlucT glycosylation luciferase reporter, 24 h; percent of 100 nM tunicamycin response; 360,000 compounds, 0.23% hits; AID 588692; reporter increase, % at 12.5 µM;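 active = mean luciferase reporter signal, scaled so untreated is 0 and the glycosylation-blocking control 100, at or above a set limit in every replicate; inconclusive = mean reaches the limit but not every replicate does; inactive = mean below the limit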;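 note: luciferase carries N-glycosylation sites so blocking glycosylation raises the light; 0% = median of neutral control wells and 100% = median of 100 nM tunicamycin wells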
Vif imaging: blocks HIV Vif function; HEK293T cells, Vif self-association by quenched fluorescence, imaging, 24 h; inhibition, % at 7.49 µM; 340,000 compounds, 0.35% hits; AID 602346; in the data active = inhibition above about 50%, passing the limit was not always enough; inconclusive = no clear call, values can overlap the other calls; inactive = below about 31%
CDK5 inh: blocks human CDK5/p35 kinase activity; Q00535+Q15078; Recombinant CDK5/p35, ADP-Glo luminescence, 60 min; inhibition, % at 10 µM; 330,000 compounds, 0.01% hits;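 active = highest replicate inhibition of at least 50% and at least 75% of replicates reaching 50%; inconclusive = only one of the two criteria met; inactive = both criteria failed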;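 note: plate controls were DMSO neutral control for no effect and GW8510 at 10 µM for full effect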
Target sequence (Q00535 whole entry, looked up): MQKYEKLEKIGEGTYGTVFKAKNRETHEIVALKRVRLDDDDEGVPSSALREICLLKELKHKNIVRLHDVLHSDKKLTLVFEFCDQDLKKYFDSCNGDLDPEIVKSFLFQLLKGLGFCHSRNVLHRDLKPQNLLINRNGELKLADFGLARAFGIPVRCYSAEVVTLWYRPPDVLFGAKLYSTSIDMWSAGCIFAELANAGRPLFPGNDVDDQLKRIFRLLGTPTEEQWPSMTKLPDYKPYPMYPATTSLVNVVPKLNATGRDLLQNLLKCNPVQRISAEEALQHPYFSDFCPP
Target sequence (Q15078 whole entry, looked up): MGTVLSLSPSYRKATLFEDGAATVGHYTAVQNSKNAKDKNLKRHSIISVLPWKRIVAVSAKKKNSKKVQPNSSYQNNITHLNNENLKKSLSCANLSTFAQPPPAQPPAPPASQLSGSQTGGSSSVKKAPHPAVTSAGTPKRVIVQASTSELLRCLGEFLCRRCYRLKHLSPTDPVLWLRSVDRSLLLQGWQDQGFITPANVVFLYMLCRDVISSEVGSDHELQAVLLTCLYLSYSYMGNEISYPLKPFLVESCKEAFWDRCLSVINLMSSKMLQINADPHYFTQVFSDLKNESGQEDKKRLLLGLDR
CAL PDZ FP-1: CAL PDZ (human) peptide binding inhibition; inhibition, % at 24.9 µM; purified CAL PDZ, TMR-peptide fluorescence polarization, 1 h; Q9HD26; AID 602252; 300,000 compounds, 0.92% hits;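 active = mean inhibition of at least 30% with at least half of replicates also reaching 30%; inconclusive = no clear call, values can overlap the other calls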;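 note: 0% = DMSO neutral control and 100% = excess unlabeled competitor peptide PRC23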
CAL PDZ FP-2: human CAL PDZ-peptide interaction inhibition; purified CAL PDZ, TMR-peptide fluorescence polarization, 1 h; inhibition, % at 20 µM; 330,000 compounds, 0.02% hits;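 active = highest replicate inhibition of at least 40%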;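 note: plate controls were DMSO neutral control wells for no effect and unlabeled competitor peptide control wells for full effect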
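Control set: unlabelled peptide and DMSO controls / Material: purified CerCALP PDZ construct / Timing: 1 h incubation at room temperature before polarization reading / Doses: 20 µM, one dose / Detection: fluorescence polarization (mP)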
PvdQ acylase: P. aeruginosa PvdQ acylase inhibition. 340,000 compounds, 0.063% hits. inhibition, % at 10 µM. purified PvdQ acylase, fluorescence plate reader; in the data active = inhibition above about 30%, passing the limit was not always enough; inconclusive = no clear call, values can overlap the other calls;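 note: 0% = vehicle neutral wells and 100% = reference inhibitor wells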
The depositor's hits bear a star; u = inconclusive; x = no result given.

SMILES | N-glyco inh | Vif imaging | CDK5 inh | CAL PDZ FP-1 | CAL PDZ FP-2 | PvdQ acylase
COc1ccc(S(=O)(=O)N2CCOCC2)cc1NC(=O)CSc1nnnn1C1CC1 | 0 | 13 | 1 | -2 | 0 | -14
O=C1c2ccccc2C(=O)c2c(NCCCN(CCO)CCO)cccc21 | 116* | -8 | 2 | 4 | 2 | -2
COc1cc(-c2cc3nc(NCCOc4ccccc4)ccn3n2)cc(OC)c1OC | 46* | x | x | x | x | x
COc1ccc(S(=O)(=O)Nc2ccc3c(c2)n(C)c(=O)n3C)cc1C | 31* | 8 | 1 | x | -1 | 5
Cc1ccc(S(=O)(=O)NCC(=O)NCC(=O)N(C)Cc2ccc(Br)s2)cc1C | -1 | x | x | x | x | x
Cc1c(Cl)cccc1N=Cc1ccc([N+](=O)[O-])s1 | 35* | -2 | -1 | x | -3 | 6
CC[C@@H]1[C@H]2CCCC(=O)N3CC[C@@H](C[C@H]1O)[C@@H]23 | 3 | -2 | -5 | 2 | -1 | -11
O=S(=O)(Nc1cc(Cl)cc(Cl)c1)N1CCOCC1 | 0 | 5 | -3 | x | -1 | -8
O=C(Nc1ccc(Br)cn1)c1ccc(COc2c(F)c(F)cc(F)c2F)o1 | 2 | -1 | 0 | 35* | 0 | -16
CC(c1ccco1)N(C(=O)c1cccc(S(=O)(=O)N(C)C)c1)c1ccccn1 (stereo unspecified) | -1 | 22 | 1 | -1 | 0 | 3
CNC(=O)c1ccc(NC(=O)c2ccccc2OCc2c(C)noc2C)cc1 | 5 | -4 | x | x | x | x
Cc1ccc(C(=O)C[n+]2cccc3ccccc32)cc1 | 1 | -15 | 0 | -3 | -1 | 7
CN(C)/N=C/C=C1\CC/C(=C\c2ccc(Br)cc2)C1=O | 2 | 15 | -1 | 49* | -1 | -13
COc1ccc(Nc2c3ccccc3nc3ccccc23)cc1 | 42* | -2 | -3 | -2 | 2 | -12
O=C(Cc1ccc(Br)cc1)OCC(=O)c1ccc[nH]1 | 1 | u | -1 | 44* | 0 | -17
COc1cccc(-c2sc3ccc(OC)cc3c2C#CCCO)c1 | 5 | 1 | -1 | -3 | 0 | -30
O=C(COC(=O)CNC(=O)c1ccccc1Cl)NC1CC1 | 1 | -1 | -1 | 39* | 1 | -8
COc1ccc(OCC(O)CNC(=O)c2ccc(OC)cc2)cc1 (stereo unspecified) | 3 | -12 | 1 | -1 | -1 | -5
C1CCN(c2nc3nonc3nc2N2CCCC2)C1 | 0 | 2 | 1 | 1 | -2 | -8
Cc1sc2ncnc(Sc3nnnn3-c3ccccc3)c2c1C | -4 | x | -1 | -1 | -1 | -3
CCOc1ccc(N2CC(C(=O)Nc3nnc(CC)s3)CC2=O)cc1 (stereo unspecified) | 3 | 1 | 0 | -3 | -3 | -12
CC(C)(C)S(=O)N1Cc2cc(=O)n(Cc3ccccc3)c(CCO)c2[C@H]1CCO (stereo partly specified) | 3 | 6 | 0 | -2 | 0 | -8
C=C1CCC2[C@](C)(CO[C@@H]3O[C@H](CO)[C@@H](O)[C@H](O)[C@H]3O)CCC[C@@]2(C)[C@@H]1CCC1=CCOC1=O (stereo partly specified) | 0 | 14 | 3 | 1 | 0 | 23
Cc1ccccc1COc1cccn2c(N(C)C(=O)CCC3CCCC3)c(C)nc12 | -1 | -9 | x | x | x | x
O=C(NNC(=O)c1cc(Cl)nc2ccccc12)c1ccccc1F | 1 | 5 | 0 | -1 | -1 | 0
SMILES | N-glyco inh | Vif imaging | CDK5 inh | CAL PDZ FP-1 | CAL PDZ FP-2 | PvdQ acylase
CCn1c(CC(=O)Nc2ccccc2F)nnc1SCC(=O)Nc1nnc(C)s1 | 1 | 28 | 1 | -6 | -4 | -13
CCOc1cc(N2CCOCC2)c(OCC)cc1NC(=O)COC(=O)c1ccc([N+](=O)[O-])o1 | 3 | 16 | 0 | 92* | 0 | -19
Cc1cc(C)n2nc(SCc3cccc(S(=O)(=O)N(C)C)c3)nc2n1 | -1 | 4 | 2 | 43* | x | -16
COC(=O)c1cc(C(=O)OCC(=O)NC(=O)c2ccccc2)cc([N+](=O)[O-])c1 | 5 | -8 | 1 | -2 | -2 | -7
O=C(O)c1ccccc1OC(C(=O)Nc1cc(Cl)cc(Cl)c1)c1ccccc1 (stereo unspecified) | 29* | 5 | -3 | 2 | -3 | -3
COc1cccc(NC(=O)C2(C)CCN2C(=O)CCc2ccc(Cl)cc2Cl)c1 (stereo unspecified) | -3 | 0 | x | x | x | x
COCCNC(=O)C1(C)CCCN(Cc2cc(C(F)(F)F)ccc2Cl)C1 (stereo unspecified) | -3 | -10 | x | x | x | x
S=c1nc[nH]c2c1ncn2-c1ccccc1 | 1 | u | -1 | 48* | -1 | -18
C[C@@H]1CN([C@@H](C)CO)C(=O)c2cc(C#Cc3ccccc3)cnc2O[C@@H]1CN(C)Cc1ccccn1 | -2 | 14 | x | x | x | x
Cc1ccc(S(=O)(=O)NCCN(CCNS(=O)(=O)c2ccc(C)cc2)S(C)(=O)=O)cc1 | 0 | -16 | 0 | 52* | -1 | -18
CCCCCc1ccc(-c2cn(Cc3ccc(C)cc3)nn2)cc1 | -2 | -6 | 0 | 1 | -1 | -8
CCOC(=O)c1c(N)c2cc([N+](=O)[O-])ccc2n1C | 0 | 3 | -2 | 0 | -1 | -9
CCOC(=O)c1c(C)[nH]c(C)c1C(=O)CN1C(=O)NC2(CCCCCC2)C1=O | 6 | -4 | 0 | 35* | 0 | -8
COc1ccc2nc(-c3ccco3)c(-c3ccco3)nc2c1 | 33* | -9 | -1 | -2 | 0 | -13
Cc1cc(NCCCN(C)C)n2c(nc3ccccc32)c1C#N | 34* | 3 | 1 | -11 | -3 | -34
CC(=O)c1c(C)[nH]c(C(=O)CN2CCN(S(=O)(=O)c3ccccc3F)CC2)c1C | -1 | -8 | 1 | x | -1 | -3
COc1ccc2[nH]c(CN3CCN(C(C)C)C(CCO)C3)c(C)c2c1 (stereo unspecified) | 1 | 64* | -1 | -4 | 1 | -14
c1coc(-c2nc(-c3ccco3)c(-c3ccco3)nc2-c2ccco2)c1 | 9 | x | 1 | 1 | 0 | 3
COc1ccc([C@H]2CC(=O)C=C(c3cccc(C(C)C)c3)C2)cc1OC | -7 | -10 | -3 | -5 | -1 | -11
O=C(NCCCn1ccnc1)c1cc(-c2cccs2)on1 | 155* | 10 | 0 | -5 | x | -4
CC(=O)OC1COC(n2c(O)c(N=NC(N)=S)c3ccccc32)C(OC(C)=O)C1OC(C)=O (stereo unspecified) | 3 | -7 | 2 | 38* | -1 | -9
Clc1c(Cl)c(Cl)c2n[nH]nc2c1Cl | 2 | -1 | 1 | 79* | -2 | -14
CC(=O)Nc1ccc(-c2ccnc3c2CC(C(=O)NCc2ccccc2)O3)cc1 (stereo unspecified) | 16 | 66* | x | x | x | x
COc1cc(/C=C(\C#N)c2nc3ccccc3s2)ccc1OCC(=O)Nc1ccccc1 | 71* | -6 | 1 | 0 | 0 | -18
COc1ccc2c(c1)[C@H]1[C@H](CO2)[C@H](c2ccccc2)[C@]2(C)C(=O)Nc3cc(OC)c(OC)cc3C(=O)N12 | 59* | -10 | -1 | 2 | -1 | -13
